{
  "source": "ChEMBL document CHEMBL1132144",
  "about": "“Synthesis of 9-O-substituted derivatives of 9-hydroxy-5, 6-dimethyl-6H-pyrido[4,3-b]carbazole-1-carboxylic acid (2-(dimethylamino)ethyl)amide and their 10- and 11-methyl analogues with improved antitumor activity” (J Med Chem, 1999)",
  "key": {"[1]": {"tested_on": "L1210", "assay": "Inhibition of murine L1210 leukemia cell proliferation measured by the MTT assay", "assay_type": "functional, cell-based", "settings": "Mus musculus", "how_it_was_run": "(§1)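 Murine L1210 leukemia and B16 melanoma cells were grown in RPMI 1640 with 10% fetal calf serum, 2 mM L-glutamine, penicillin/streptomycin and 10 mM HEPES (pH 7.4). Cells were exposed to nine serial drug dilutions in triplicate for about four doubling times (L1210 48 h, B16 96 h), then read by microculture tetrazolium (MTT) assay. IC50 is the concentration halving optical density versus untreated controls, averaged over ≥2 independent experiments.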"}, "[2]": {"tested_on": "Mus musculus", "assay": "Long-term survivors among 21 mice infected with P388 leukemia, scored on day 60 at 160-320 mg/kg dose on day 1", "assay_type": "functional", "how_it_was_run": "(§2)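 B6D2F1 mice in groups of 6–7 were inoculated ip on day 0 with 10^6 P388 cells. Dihydrochloride salts were dissolved in water and given iv on day 1 or on days 1, 5 and 9. Doses ranged from a low nontoxic dose to a toxic one. Long-term survivors were counted at day 60.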"}, "[3]": {"tested_on": "Mus musculus", "assay": "Percent median survival time of mice injected with B16 melanoma, at a intraperitoneal compound dose of 10 mg/kg"}, "[4]": {"tested_on": "Mus musculus", "assay": "Percent median survival time of mice injected with P388 leukemia, at a subcutaneous compound dose of 160-320 mg/kg", "assay_type": "functional"}, "[5]": {"tested_on": "Mus musculus", "assay": "Percent median survival time of mice injected with P388 leukemia, at a intravenous compound dose of 80 mg/kg"}, "[6]": {"tested_on": "B16", "assay": "Inhibition of murine B16 melanoma cell proliferation measured by the MTT assay", "assay_type": "functional, cell-based", "settings": "Mus musculus", "how_it_was_run": "as §1"}, "[7]": {"tested_on": "Mus musculus", "assay": "Long-term survivors among 21 mice infected with B16 melanoma, scored on day 90 at 10 mg/kg dose on days 1-9"}, "[8]": {"tested_on": "Mus musculus", "assay": "Percent median survival time of mice injected with B16 melanoma, at a intraperitoneal compound dose of 5 mg/kg"}, "[9]": {"tested_on": "Mus musculus", "assay": "Percent median survival time of mice injected with P388 leukemia, at a intravenous compound dose of 80 mg/kg on day1,5,9"}, "[10]": {"tested_on": "Mus musculus", "assay": "Percent median survival time of mice injected with P388 leukemia, at a intravenous compound dose of 80 mg/kg on day1"}, "[11]": {"tested_on": "Mus musculus", "assay": "Long-term survivors among 12 mice infected with P388 leukemia, scored on day 60 at 80 mg/kg dose on day 1", "assay_type": "functional", "how_it_was_run": "as §2"}, "[12]": {"tested_on": "Mus musculus", "assay": "Long-term survivors among 12 mice infected with P388 leukemia, scored on day 60 at 80 mg/kg dose on day 1, 5, 9", "assay_type": "functional", "how_it_was_run": "as §2"}, "[13]": {"tested_on": "Mus musculus", "assay": "Long-term survivors among 14 mice infected with B16 melanoma, scored on day 90 at 5 mg/kg dose", "assay_type": "functional", "how_it_was_run": "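B6D2F1 mice were inoculated ip on day 0 with B16 tumor brei (1 g tumor in 10 mL 0.9% NaCl). Compounds were given ip daily on days 1–9. Long-term survivors were scored at day 90.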"}, "[14]": {"tested_on": "Mus musculus", "assay": "Percent median survival time of mice injected with P388 leukemia, at a subcutaneous compound dose of 40 mg/kg", "assay_type": "functional"}, "[15]": {"tested_on": "Mus musculus", "assay": "Long-term survivors among 13 mice infected with B16 melanoma, scored on day 90 at 10 mg/kg dose on days 1-9"}, "[16]": {"tested_on": "Mus musculus", "assay": "Long-term survivors among 13 mice infected with P388 leukemia, scored on day 60 at 80 mg/kg dose on day 1", "assay_type": "functional", "how_it_was_run": "as §2"}, "[17]": {"tested_on": "Mus musculus", "assay": "Percent median survival time of mice intraperitoneally injected with P388 leukemia was determined from tested at 10 mg/kg at day1 dose to that of control", "assay_type": "functional", "how_it_was_run": "(§3)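 P388 leukemia in B6D2F1 mice (groups of 6–7), 10^6 cells inoculated ip on day 0. Dihydrochloride salts were dissolved in water and given iv on day 1 or on days 1, 5, 9. Three doses were tested, then five if active. %T/C = median survival treated/control × 100, reported at the optimal dose (no toxic death, weight loss <20%), from one or two representative experiments.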"}, "[18]": {"tested_on": "Mus musculus", "assay": "Long-term survivors among 6 mice infected with P388 leukemia, scored on day 60 at 10 mg/kg dose", "assay_type": "functional", "how_it_was_run": "as §2"}, "[19]": {"tested_on": "Mus musculus", "assay": "Long-term survivors among 6 mice infected with P388 leukemia, scored on day 60 at 5 mg/kg dose", "assay_type": "functional", "how_it_was_run": "as §2"}, "[20]": {"tested_on": "Mus musculus", "assay": "Percent median survival time of mice intraperitoneally injected with P388 leukemia was determined from tested at 5 mg/kg at day1,5,9 dose to that of control", "assay_type": "functional", "settings": "route intraperitoneal", "how_it_was_run": "as §3"}, "[21]": {"tested_on": "Mus musculus", "assay": "Percent median survival time of mice injected with B16 melanoma, at a intraperitoneal compound dose of 20 mg/kg"}, "[22]": {"tested_on": "Mus musculus", "assay": "Percent median survival time of mice injected with P388 leukemia at 160 mg/Kg dose; not tested", "assay_type": "functional"}, "[23]": {"tested_on": "Mus musculus", "assay": "Long-term survivors among 7 mice infected with B16 melanoma, scored on day 90 at 240 mg/kg dose on day 1", "assay_type": "functional"}, "[24]": {"tested_on": "Mus musculus", "assay": "Percent median survival time of mice injected with P388 leukemia at 240 mg/Kg dose; not tested", "assay_type": "functional"}, "[25]": {"tested_on": "Mus musculus", "assay": "Percent median survival time of mice injected with B16 melanoma at 80 mg/Kg subcutaneous dose; not tested", "assay_type": "functional"}, "[26]": {"tested_on": "Mus musculus", "assay": "Long-term survivors among 7 mice infected with P388 leukemia, scored on day 60 at 240 mg/kg dose on day 1", "assay_type": "functional", "how_it_was_run": "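B6D2F1 mice in groups of 6–7 received 10^6 P388 cells ip on day 0. Dihydrochloride salts dissolved in water were injected iv on day 1 or on days 1, 5 and 9, at three doses and then five. Read-outs were % T/C (median survival treated/control × 100) and long-term survivors on day 60, both at the optimal dose (no toxic death, weight loss <20%).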"}, "[27]": {"tested_on": "Mus musculus", "assay": "Percent median survival time of mice injected with P388 leukemia, at a intravenous compound dose of 40 mg/kg"}, "[28]": {"species": "Mus musculus", "assay": "Long-term survivors among 14 mice infected with B16 melanoma, scored on day 90 at optimal dose on days 1-9"}, "[29]": {"tested_on": "Mus musculus", "assay": "Long-term survivors among 14 mice infected with P388 leukemia, scored on day 60 at 40 mg/kg dose on day 1", "assay_type": "functional", "how_it_was_run": "as §2"}, "[30]": {"tested_on": "Mus musculus", "assay": "Percent median survival time of mice injected with B16 melanoma, at a intraperitoneal compound dose of 2.5-5 mg/kg"}, "[31]": {"tested_on": "Mus musculus", "assay": "Percent median survival time of mice injected with P388 leukemia, at a subcutaneous compound dose of 20 mg/kg", "assay_type": "functional"}},
  "note": "Values joined by “and” are separate entries in the source; they are usually repeats but may differ in a detail not shown here. Equal entries are not always repeated.",
  "data": [
    {"smiles": "Cc1c2ccnc(C(=O)NCCN(C)C)c2cc2c3cc(OC(=O)CCCC(=O)O)ccc3n(C)c12", "values": [
      {"measurement": "IC50", "setting": "[1]", "value": 0.0197, "unit": "µM"},
      {"measurement": "LTS", "setting": "[2]", "value": 4},
      {"measurement": "T/C", "setting": "[3]", "value": 196, "unit": "%"},
      {"measurement": "T/C", "setting": "[4]", "value": ">590", "unit": "%"},
      {"measurement": "T/C", "setting": "[5]", "value": ">582", "unit": "%"},
      {"measurement": "IC50", "setting": "[6]", "value": 0.0148, "unit": "µM"},
      {"measurement": "LTS", "setting": "[7]", "value": 2}
    ]},
    {"smiles": "Cc1c2ccnc(C(=O)NCCN(C)C)c2cc2c3cc(O)ccc3n(C)c12", "values": [
      {"measurement": "IC50", "setting": "[1]", "value": 0.0131, "unit": "µM"},
      {"measurement": "T/C", "setting": "[8]", "value": 174, "unit": "%"},
      {"measurement": "T/C", "setting": "[9]", "value": ">541", "unit": "%"},
      {"measurement": "T/C", "setting": "[10]", "value": 227, "unit": "%"},
      {"measurement": "LTS", "setting": "[11]", "value": 0},
      {"measurement": "LTS", "setting": "[12]", "value": 7},
      {"measurement": "LTS", "setting": "[13]", "value": 0},
      {"measurement": "IC50", "setting": "[6]", "value": 0.0054, "unit": "µM"}
    ]},
    {"smiles": "Cc1c2ccnc(C(=O)NCCN(C)C)c2cc2c3cc(OC(=O)c4cccnc4)ccc3n(C)c12", "values": [
      {"measurement": "IC50", "setting": "[1]", "value": 0.0745, "unit": "µM"},
      {"measurement": "T/C", "setting": "[14]", "value": "199% and 283%"},
      {"measurement": "LTS", "setting": "[15]", "value": 0},
      {"measurement": "T/C", "setting": "[3]", "value": 190, "unit": "%"},
      {"measurement": "LTS", "setting": "[16]", "value": 0},
      {"measurement": "IC50", "setting": "[6]", "value": 0.0023, "unit": "µM"}
    ]},
    {"smiles": "Cc1c2ccnc(C(=O)NCCN(C)C)c2cc2c3cc(OC(=O)N(C)c4ccccc4)ccc3n(C)c12", "values": [
      {"measurement": "IC50", "setting": "[1]", "value": 1.17, "unit": "µM"},
      {"measurement": "T/C", "setting": "[17]", "value": 100, "unit": "%"},
      {"measurement": "LTS", "setting": "[18]", "value": 0},
      {"measurement": "LTS", "setting": "[19]", "value": 0},
      {"measurement": "T/C", "setting": "[20]", "value": 106, "unit": "%"},
      {"measurement": "T/C", "setting": "[21]", "value": 101, "unit": "%"},
      {"measurement": "IC50", "setting": "[6]", "value": 1.37, "unit": "µM"}
    ]},
    {"smiles": "Cc1c2ccnc(C(=O)NCCN(C)C)c2cc2c3cc(OC(=O)NCCC(=O)O)ccc3n(C)c12", "values": [
      {"measurement": "IC50", "setting": "[1]", "value": 0.654, "unit": "µM"},
      {"measurement": "T/C", "setting": "[22]", "value": 109, "unit": "%"},
      {"measurement": "LTS", "setting": "[23]", "value": 0},
      {"measurement": "T/C", "setting": "[24]", "value": 109, "unit": "%"},
      {"measurement": "T/C", "setting": "[25]", "value": 138, "unit": "%"},
      {"measurement": "LTS", "setting": "[26]", "value": 0},
      {"measurement": "IC50", "setting": "[6]", "value": 0.0787, "unit": "µM"}
    ]},
    {"smiles": "Cc1c2c(C(=O)NCCN(C)C)nccc2c(C)c2c1c1cc(OC(=O)CCCCC(=O)O)ccc1n2C", "values": [
      {"measurement": "IC50", "setting": "[1]", "value": 0.0459, "unit": "µM"},
      {"measurement": "T/C", "setting": "[27]", "value": ">600", "unit": "%"},
      {"measurement": "LTS", "setting": "[28]", "value": 4},
      {"measurement": "LTS", "setting": "[29]", "value": 11},
      {"measurement": "T/C", "setting": "[30]", "value": 361, "unit": "%"},
      {"measurement": "T/C", "setting": "[31]", "value": ">600", "unit": "%"},
      {"measurement": "IC50", "setting": "[6]", "value": 0.0063, "unit": "µM"}
    ]}
  ]
}
